The values that follow come from ChEMBL document CHEMBL1641580, “Identification of 3-phenylaminoquinolinium and 3-phenylaminopyridinium salts as new agents against opportunistic fungal pathogens” (Bioorg Med Chem, 2011).

Each structure is given as a SMILES string. Converted amounts (≈) assume the structure as drawn. The source made the active and inactive calls.

The subject of data set [1] is Candida albicans. The data set is described as follows: Antifungal activity against Candida albicans ATCC 90028 assessed as inhibition of fungal growth by alamar blue assay. Type of data set: functional, organism-based. A digest of the protocol: (§1)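 Broth microdilution modified from NCCLS. DMSO stocks serially diluted in saline and plated in duplicate. Inoculum set by 0.5 McFarland standard. Media: C. albicans in SDB or RPMI 1640; C. neoformans in SDB; A. fumigatus in RPMI-1640 + 5% Alamar Blue. Highest final concentration 20 µg/mL. Plates read before and after incubation by fluorescence 544ex/590em (A. fumigatus) or OD 630 nm. IC50 from percent growth vs concentration.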
For orientation: Alamar Blue is a resazurin reagent that responds to reducing activity.

For data set [2], the system named is Cryptococcus neoformans. As to the kind of experiment: Antifungal activity against Cryptococcus neoformans ATCC 90113 by microscopy. The class given is functional. Summed up: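 Modified NCCLS microdilution. Samples in DMSO serially diluted in saline and tested in duplicate against inocula standardized to 0.5 McFarland. Highest final concentration 20 µg/mL. MIC read visually as the lowest concentration with no detectable growth (for Alamar Blue wells, no blue-to-pink change).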

The subject of data set [3] is Cryptococcus neoformans. As to the kind of experiment: Antifungal activity against Cryptococcus neoformans at 20 ug/mL.
Data set [4] in a line: Cytotoxicity against african green monkey Vero cells. Conditions: chlorocebus sabaeus, read-out: TC50 (the source's name). The class given is cell-based. A digest of the protocol: (§2)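 Vero kidney fibroblasts seeded at 25,000 cells/well and grown 24 h, then exposed to samples up to 20 µg/ml for 48 h. Viable cells measured by neutral red assay. IC50 taken from growth-inhibition vs concentration curves. DMSO served as vehicle control.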

For data set [5], the system named is Cryptococcus neoformans. The data set is described as follows: Antifungal activity against Cryptococcus neoformans ATCC 90113 assessed as inhibition of fungal growth by alamar blue assay. Type of data set: functional, organism-based. A digest of the protocol:
as §1

The subject of data set [6] is Aspergillus fumigatus. As to the kind of experiment: Antifungal activity against Aspergillus fumigatus ATCC 90906 assessed as inhibition of fungal growth by alamar blue assay. The class given is functional, organism-based. Conditions: Aspergillus fumigatus, ATCC 90906; read-out: IC50. A digest of the protocol: as §1
The subject of data set [7] is Candida albicans. As to the kind of experiment: Antifungal activity against Candida albicans ATCC 90028 by microscopy. The class given is functional. Summed up:
(§3)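 Modified NCCLS microdilution. Samples in DMSO serially diluted in saline and tested in duplicate against inocula standardized to 0.5 McFarland. Broths: C. albicans SDB or RPMI 1640; C. neoformans SDB; A. fumigatus YM broth. Highest final concentration 20 µg/mL. MIC read visually as the lowest concentration with no detectable growth (for Alamar Blue wells, no blue-to-pink change).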

Data set [8] deals with Aspergillus fumigatus. As to the kind of experiment: Antifungal activity against Aspergillus fumigatus ATCC 90906 by microscopy. Type of data set: functional. A digest of the protocol:
as §3

Data set [9] deals with Aspergillus fumigatus. As to the kind of experiment: Fungicidal activity against Aspergillus fumigatus ATCC 90906. Type of data set: functional.
Data set [10] relates to Cryptococcus neoformans. As to the kind of experiment: Fungicidal activity against Cryptococcus neoformans ATCC 90113. Type of data set: functional.
The nature of data set [11]: Cytotoxicity against african green monkey Vero cells after 48 hrs by neutral red assay. The following applies: chlorocebus sabaeus, read-out: TC50. Type of data set: cell-based. A digest of the protocol:
as §2

Data set [12] concerns Candida albicans. As to the kind of experiment: Fungicidal activity against Candida albicans ATCC 90028. Type of data set: functional.
The test system of data set [13] is Candida albicans. The data set is described as follows: Antifungal activity against Candida albicans ATCC 90028 assessed as inhibition of fungal growth at 20 ug/mL by alamar blue assay. Type of data set: functional, organism-based. Summed up:
as §1

The test system of data set [14] is Cryptococcus neoformans. The data set is described as follows: Fungicidal activity against Cryptococcus neoformans ATCC 90113 at 20 ug/mL. Type of data set: functional, organism-based.
For data set [15], the system named is Aspergillus fumigatus. The data set is described as follows: Fungicidal activity against Aspergillus fumigatus ATCC 90906 at 20 ug/mL. The class given is functional, organism-based.
The subject of data set [16] is Aspergillus fumigatus. As to the kind of experiment: Antifungal activity against Aspergillus fumigatus ATCC 90906 assessed as inhibition of fungal growth at 20 ug/mL by alamar blue assay. The class given is functional, organism-based. Summed up:
as §1

Data set [17] deals with Candida albicans. As to the kind of experiment: Fungicidal activity against Candida albicans ATCC 90028 at 20 ug/mL. The class given is functional, organism-based.
Data set [18] has as its system Cryptococcus neoformans. As to the kind of experiment: Antifungal activity against Cryptococcus neoformans ATCC 90113 at 20 ug/mL by microscopy. Type of data set: functional, organism-based. A digest of the protocol:
as §3

Data set [19] relates to Cryptococcus neoformans. As to the kind of experiment: Antifungal activity against Cryptococcus neoformans ATCC 90113 assessed as inhibition of fungal growth at 20 ug/mL by alamar blue assay. The class given is functional, organism-based. Summed up: as §1
The test system of data set [20] is Candida albicans. As to the kind of experiment: Antifungal activity against Candida albicans ATCC 90028 at 20 ug/mL by microscopy. The class given is functional, organism-based. A digest of the protocol: as §3
In data set [21] the test system is Aspergillus fumigatus. As to the kind of experiment: Antifungal activity against Aspergillus fumigatus ATCC 90906 at 20 ug/mL by microscopy. Type of data set: functional, organism-based. Summed up: as §3
In the next data set the test system is Vero. As to the kind of experiment: Cytotoxicity against african green monkey Vero cells at 20 ug/mL after 48 hrs by neutral red assay. The class given is cell-based. Conditions: chlorocebus sabaeus. A digest of the protocol: as §2

Consider `C[n+]1c2ccccc2cc2[n-]c3ccccc3c21` [CRYPTOLEPINE], for which the IC50 with Candida albicans [1] came out at 20 µg/mL (≈ 86.1 µM). In addition, the MIC in the data set on Cryptococcus neoformans [2] turned out to be 20 µg/mL (≈ 86.1 µM); with Cryptococcus neoformans [3], 12.5 µg/mL (≈ 53.8 µM). The CC50 in [4] is 3.2 µg/mL (≈ 13.8 µM).
For `C[C@@H]1[C@H](O)[C@@H](C)/C=C/C=C/C=C/C=C/C=C/C=C/C=C/[C@H](O[C@@H]2O[C@H](C)[C@@H](O)[C@H](N)[C@@H]2O)C[C@@H]2O[C@](O)(C[C@@H](O)C[C@@H](O)[C@H](O)CC[C@@H](O)C[C@@H](O)CC(=O)O[C@H]1C)C[C@H](O)[C@H]2C(=O)O` [AMPHOTERICIN B], the IC50 in the data set on Cryptococcus neoformans [5] is 1.3 µg/mL (≈ 1.41 µM); with Aspergillus fumigatus [6], 0.7 µg/mL (≈ 0.758 µM). For the same molecule, the results for the MIC against Candida albicans [7] and in the data set with Aspergillus fumigatus [8] were 0.6 µg/mL (≈ 0.649 µM) and 1.3 µg/mL (≈ 1.41 µM), respectively. Besides, the MFC in the data set with Aspergillus fumigatus [9] came to 5 µg/mL (≈ 5.41 µM); against Cryptococcus neoformans [10] it was 1 µg/mL (≈ 1.08 µM); in the data set on Candida albicans [12] it was 1.3 µg/mL (≈ 1.41 µM). Besides, the CC50 at 48 h in data set [11] worked out at 7.6 µg/mL (≈ 8.22 µM). For the same molecule, the CC50 in data set [4] amounted to 7.6 µg/mL (≈ 8.22 µM).
On to `C[n+]1cc(Nc2ccc(Cl)cc2)cc2ccccc21.[I-]`, for which the inhibition entry in the data set with Candida albicans [13], in the data set on Aspergillus fumigatus [16] and in the data set with Cryptococcus neoformans [19] was “inactive” in each case. The result in the data set with Cryptococcus neoformans [14], in the data set on Aspergillus fumigatus [15], in the data set with Candida albicans [17], with Cryptococcus neoformans [18], in the data set on Candida albicans [20] and with Aspergillus fumigatus [21] was inactive. Further, the Activity entry with Vero is “Non-toxic”.
`C[n+]1cc(Nc2ccccc2)cc2ccccc21.[I-]`: the inhibition entry in the data set with Candida albicans [13], with Aspergillus fumigatus [16] and in the data set with Cryptococcus neoformans [19] was “inactive” throughout. The outcome in the data set with Cryptococcus neoformans [14], in the data set with Aspergillus fumigatus [15], in the data set with Candida albicans [17], in the data set with Cryptococcus neoformans [18], with Candida albicans [20] and in the data set with Aspergillus fumigatus [21] was inactive. For the same molecule, in the data set with Vero, the Activity entry is recorded as “Non-toxic”.

The IC50 is the midpoint of a concentration-inhibition curve. In general, MIC refers to the lowest concentration that inhibits growth of the organism. As a reminder, the MFC is the smallest concentration meeting the test's criterion for killing the fungus.
